This passage reports Activity and EC50 results from ChEMBL document CHEMBL1149639, “Anti-tumor agents 255: novel glycyrrhetinic acid-dehydrozingerone conjugates as cytotoxic agents” (2007).

Structures are written as SMILES. pEC50: −log10 of the molar value. Activity calls are given as the source filed them. The calls are words filed in the database; no cut-off is given here.

The test system of the first test is 1A9. Put plainly: Cytotoxicity against human 1A9 cells. It is filed as functional.
Conditions: not given
The procedure, abridged: (§1)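 Sulforhodamine B assay after Rubinstein et al. Cells grown at 37 °C, humidified 5% CO2, in RPMI-1640 with 10% (v/v) FBS and 100 μg/mL kanamycin. Seeding density set per line to give final A562 of 1-2.5. Stocks in DMSO, final DMSO <1% (v/v). Two-day drug exposure, absorbance at 562 nm. ED50 (50% absorbance reduction vs untreated) interpolated from dose-response. Tests in duplicate.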
For `COc1ccc(/C=C/C(=O)c2ccccc2)c(OC(=O)[C@@]2(C)CC[C@]3(C)CC[C@]4(C)C(=CC(=O)[C@@H]5[C@@]6(C)CC[C@H](O)C(C)(C)[C@@H]6CC[C@]54C)[C@@H]3C2)c1`, the result was inactive.

The test is the same for the next values; noted with them: read-out: ED50 (the source's name).
In the case of `CC(=O)/C=C/c1cccc(F)c1OC(=O)[C@@]1(C)CC[C@]2(C)CC[C@]3(C)C(=CC(=O)[C@@H]4[C@@]5(C)CC[C@H](O)C(C)(C)[C@@H]5CC[C@]43C)[C@@H]2C1`, the pEC50 was 5.89.
As to `CCOc1cc(/C=C/C(C)=O)ccc1OC(=O)[C@@]1(C)CC[C@]2(C)CC[C@]3(C)C(=CC(=O)[C@@H]4[C@@]5(C)CC[C@H](O)C(C)(C)[C@@H]5CC[C@]43C)[C@@H]2C1`, the pEC50 was 5.96.
Still for that read-out and setting: the figure for `COc1cc(/C=C/C(C)=O)ccc1OC(=O)[C@@]1(C)CC[C@]2(C)CC[C@]3(C)C(=CC(=O)[C@@H]4[C@@]5(C)CC[C@H](O)C(C)(C)[C@@H]5CC[C@]43C)[C@@H]2C1` is 6.05.

The next test relates to HCT-8. Put plainly: Cytotoxicity against human HCT8 cells. It counts as functional. To be noted: read-out: ED50 (the source's name). The method, boiled down: as §1
For `CC(=O)/C=C/c1cccc(F)c1OC(=O)[C@@]1(C)CC[C@]2(C)CC[C@]3(C)C(=CC(=O)[C@@H]4[C@@]5(C)CC[C@H](O)C(C)(C)[C@@H]5CC[C@]43C)[C@@H]2C1`, the pEC50 is 5.66.
Take `CCOc1cc(/C=C/C(C)=O)ccc1OC(=O)[C@@]1(C)CC[C@]2(C)CC[C@]3(C)C(=CC(=O)[C@@H]4[C@@]5(C)CC[C@H](O)C(C)(C)[C@@H]5CC[C@]43C)[C@@H]2C1`: the pEC50 was 5.57.
Regarding `COc1cc(/C=C/C(C)=O)ccc1OC(=O)[C@@]1(C)CC[C@]2(C)CC[C@]3(C)C(=CC(=O)[C@@H]4[C@@]5(C)CC[C@H](O)C(C)(C)[C@@H]5CC[C@]43C)[C@@H]2C1`, the pEC50 is 5.77.
Regarding `COc1ccc(/C=C/C(=O)c2ccccc2)c(OC(=O)[C@@]2(C)CC[C@]3(C)CC[C@]4(C)C(=CC(=O)[C@@H]5[C@@]6(C)CC[C@H](O)C(C)(C)[C@@H]6CC[C@]54C)[C@@H]3C2)c1`, the pEC50 was less than 4.85.

In a further test the test system is DU-145. Put plainly: Cytotoxicity against human DU145 cells. It counts as functional. To be noted: read-out: ED50 (the source's name). The procedure, abridged: as §1
Turning to `CC(=O)/C=C/c1cccc(F)c1OC(=O)[C@@]1(C)CC[C@]2(C)CC[C@]3(C)C(=CC(=O)[C@@H]4[C@@]5(C)CC[C@H](O)C(C)(C)[C@@H]5CC[C@]43C)[C@@H]2C1`, the pEC50 is 5.57.
As to `CCOc1cc(/C=C/C(C)=O)ccc1OC(=O)[C@@]1(C)CC[C@]2(C)CC[C@]3(C)C(=CC(=O)[C@@H]4[C@@]5(C)CC[C@H](O)C(C)(C)[C@@H]5CC[C@]43C)[C@@H]2C1`, the pEC50 is 5.24.
Regarding `COc1cc(/C=C/C(C)=O)ccc1OC(=O)[C@@]1(C)CC[C@]2(C)CC[C@]3(C)C(=CC(=O)[C@@H]4[C@@]5(C)CC[C@H](O)C(C)(C)[C@@H]5CC[C@]43C)[C@@H]2C1`, the pEC50 was 5.51.
Take `COc1ccc(/C=C/C(=O)c2ccccc2)c(OC(=O)[C@@]2(C)CC[C@]3(C)CC[C@]4(C)C(=CC(=O)[C@@H]5[C@@]6(C)CC[C@H](O)C(C)(C)[C@@H]6CC[C@]54C)[C@@H]3C2)c1`: the pEC50 is 4.89.

For a further test, the system named is KB. Put plainly: Cytotoxicity against human KB cells. It is filed as functional. The following applies: read-out: ED50 (the source's name). The procedure, abridged:
as §1
Regarding `CC(=O)/C=C/c1cccc(F)c1OC(=O)[C@@]1(C)CC[C@]2(C)CC[C@]3(C)C(=CC(=O)[C@@H]4[C@@]5(C)CC[C@H](O)C(C)(C)[C@@H]5CC[C@]43C)[C@@H]2C1`, the pEC50 is 5.52.
In the case of `CCOc1cc(/C=C/C(C)=O)ccc1OC(=O)[C@@]1(C)CC[C@]2(C)CC[C@]3(C)C(=CC(=O)[C@@H]4[C@@]5(C)CC[C@H](O)C(C)(C)[C@@H]5CC[C@]43C)[C@@H]2C1`, the pEC50 is 5.74.
On to `COc1cc(/C=C/C(C)=O)ccc1OC(=O)[C@@]1(C)CC[C@]2(C)CC[C@]3(C)C(=CC(=O)[C@@H]4[C@@]5(C)CC[C@H](O)C(C)(C)[C@@H]5CC[C@]43C)[C@@H]2C1`, for which the pEC50 was 5.80.
As for `COc1ccc(/C=C/C(=O)c2ccccc2)c(OC(=O)[C@@]2(C)CC[C@]3(C)CC[C@]4(C)C(=CC(=O)[C@@H]5[C@@]6(C)CC[C@H](O)C(C)(C)[C@@H]6CC[C@]54C)[C@@H]3C2)c1`, the pEC50 is less than 4.85.

Another test has as its system A549. Put plainly: Cytotoxicity against human A549 cells. It is filed as functional.
Conditions: not given
The procedure, abridged: as §1
For the compound `COc1ccc(/C=C/C(=O)c2ccccc2)c(OC(=O)[C@@]2(C)CC[C@]3(C)CC[C@]4(C)C(=CC(=O)[C@@H]5[C@@]6(C)CC[C@H](O)C(C)(C)[C@@H]6CC[C@]54C)[C@@H]3C2)c1`, the result was inactive.

Still in this test, the particulars now being: read-out: ED50 (the source's name).
Regarding `CC(=O)/C=C/c1cccc(F)c1OC(=O)[C@@]1(C)CC[C@]2(C)CC[C@]3(C)C(=CC(=O)[C@@H]4[C@@]5(C)CC[C@H](O)C(C)(C)[C@@H]5CC[C@]43C)[C@@H]2C1`, the pEC50 is 5.49.
On the same count and under the same terms, in the case of `CCOc1cc(/C=C/C(C)=O)ccc1OC(=O)[C@@]1(C)CC[C@]2(C)CC[C@]3(C)C(=CC(=O)[C@@H]4[C@@]5(C)CC[C@H](O)C(C)(C)[C@@H]5CC[C@]43C)[C@@H]2C1` it was 5.77.
Regarding `COc1cc(/C=C/C(C)=O)ccc1OC(=O)[C@@]1(C)CC[C@]2(C)CC[C@]3(C)C(=CC(=O)[C@@H]4[C@@]5(C)CC[C@H](O)C(C)(C)[C@@H]5CC[C@]43C)[C@@H]2C1`, the pEC50 was 5.70.

Tested on in the next test: not listed separately
Put plainly: Cytotoxicity against human KB-VIN cells by sulforhodamine B assay. It counts as functional. To be noted: KBVIN, read-out: ED50 (the source's name). The method, boiled down: as §1
In the case of `COc1cc(/C=C/C(C)=O)ccc1OC(=O)[C@@]1(C)CC[C@]2(C)CC[C@]3(C)C(=CC(=O)[C@@H]4[C@@]5(C)CC[C@H](O)C(C)(C)[C@@H]5CC[C@]43C)[C@@H]2C1`, the pEC50 was 5.55.

The next test relates to LNCaP. Put plainly: Cytotoxicity against human LN-Cap cells. The following applies: read-out: ED50 (the source's name). It is filed as functional. The method, boiled down:
as §1
In the case of `CC(=O)/C=C/c1cccc(F)c1OC(=O)[C@@]1(C)CC[C@]2(C)CC[C@]3(C)C(=CC(=O)[C@@H]4[C@@]5(C)CC[C@H](O)C(C)(C)[C@@H]5CC[C@]43C)[C@@H]2C1`, the pEC50 is 5.36.
The same measure, in the same setting: the figure for `CCOc1cc(/C=C/C(C)=O)ccc1OC(=O)[C@@]1(C)CC[C@]2(C)CC[C@]3(C)C(=CC(=O)[C@@H]4[C@@]5(C)CC[C@H](O)C(C)(C)[C@@H]5CC[C@]43C)[C@@H]2C1` is 5.96; for `COc1cc(/C=C/C(C)=O)ccc1OC(=O)[C@@]1(C)CC[C@]2(C)CC[C@]3(C)C(=CC(=O)[C@@H]4[C@@]5(C)CC[C@H](O)C(C)(C)[C@@H]5CC[C@]43C)[C@@H]2C1` it is 6.22; for `COc1ccc(/C=C/C(=O)c2ccccc2)c(OC(=O)[C@@]2(C)CC[C@]3(C)CC[C@]4(C)C(=CC(=O)[C@@H]5[C@@]6(C)CC[C@H](O)C(C)(C)[C@@H]6CC[C@]54C)[C@@H]3C2)c1` it is less than 4.85.

Tested on in a further test: not listed separately
Put plainly: Cytotoxicity against human KB-VIN cells. It counts as functional. To be noted: KBVIN, read-out: ED50 (the source's name). The procedure, abridged:
as §1
As to `CC(=O)/C=C/c1cccc(F)c1OC(=O)[C@@]1(C)CC[C@]2(C)CC[C@]3(C)C(=CC(=O)[C@@H]4[C@@]5(C)CC[C@H](O)C(C)(C)[C@@H]5CC[C@]43C)[C@@H]2C1`, the pEC50 was 5.06.
As to `CCOc1cc(/C=C/C(C)=O)ccc1OC(=O)[C@@]1(C)CC[C@]2(C)CC[C@]3(C)C(=CC(=O)[C@@H]4[C@@]5(C)CC[C@H](O)C(C)(C)[C@@H]5CC[C@]43C)[C@@H]2C1`, the pEC50 was 5.77.
The same measure, in the same setting: in the case of `COc1cc(/C=C/C(C)=O)ccc1OC(=O)[C@@]1(C)CC[C@]2(C)CC[C@]3(C)C(=CC(=O)[C@@H]4[C@@]5(C)CC[C@H](O)C(C)(C)[C@@H]5CC[C@]43C)[C@@H]2C1` it was 5.60; in that of `COc1ccc(/C=C/C(=O)c2ccccc2)c(OC(=O)[C@@]2(C)CC[C@]3(C)CC[C@]4(C)C(=CC(=O)[C@@H]5[C@@]6(C)CC[C@H](O)C(C)(C)[C@@H]6CC[C@]54C)[C@@H]3C2)c1`, less than 4.85.

The next test deals with KB. Put plainly: Cytotoxicity against human KB cells by sulforhodamine B assay. It counts as functional. To be noted: read-out: ED50 (the source's name). The procedure, abridged:
as §1
On to `COc1cc(/C=C/C(C)=O)ccc1OC(=O)[C@@]1(C)CC[C@]2(C)CC[C@]3(C)C(=CC(=O)[C@@H]4[C@@]5(C)CC[C@H](O)C(C)(C)[C@@H]5CC[C@]43C)[C@@H]2C1`, for which the pEC50 is 5.77.

The test system of another test is ZR-75-1. Put plainly: Cytotoxicity against human ZR751 cells. It is filed as functional.
Conditions: not given
The procedure, abridged:
as §1
On to `COc1ccc(/C=C/C(=O)c2ccccc2)c(OC(=O)[C@@]2(C)CC[C@]3(C)CC[C@]4(C)C(=CC(=O)[C@@H]5[C@@]6(C)CC[C@H](O)C(C)(C)[C@@H]6CC[C@]54C)[C@@H]3C2)c1`, for which the outcome was inactive.

Staying with this test, now noted: read-out: ED50 (the source's name).
For `CC(=O)/C=C/c1cccc(F)c1OC(=O)[C@@]1(C)CC[C@]2(C)CC[C@]3(C)C(=CC(=O)[C@@H]4[C@@]5(C)CC[C@H](O)C(C)(C)[C@@H]5CC[C@]43C)[C@@H]2C1`, the pEC50 is 5.57.
On the same count and under the same terms, the figure for `CCOc1cc(/C=C/C(C)=O)ccc1OC(=O)[C@@]1(C)CC[C@]2(C)CC[C@]3(C)C(=CC(=O)[C@@H]4[C@@]5(C)CC[C@H](O)C(C)(C)[C@@H]5CC[C@]43C)[C@@H]2C1` is 5.28.
Still for that read-out and setting: in the case of `COc1cc(/C=C/C(C)=O)ccc1OC(=O)[C@@]1(C)CC[C@]2(C)CC[C@]3(C)C(=CC(=O)[C@@H]4[C@@]5(C)CC[C@H](O)C(C)(C)[C@@H]5CC[C@]43C)[C@@H]2C1` it was 5.55.

The test system of the next test is PC-3. Put plainly: Cytotoxicity against human PC3 cells. To be noted: read-out: ED50 (the source's name). It is filed as functional. The procedure, abridged:
as §1
Turning to `CC(=O)/C=C/c1cccc(F)c1OC(=O)[C@@]1(C)CC[C@]2(C)CC[C@]3(C)C(=CC(=O)[C@@H]4[C@@]5(C)CC[C@H](O)C(C)(C)[C@@H]5CC[C@]43C)[C@@H]2C1`, the pEC50 is 5.80.
Regarding `CCOc1cc(/C=C/C(C)=O)ccc1OC(=O)[C@@]1(C)CC[C@]2(C)CC[C@]3(C)C(=CC(=O)[C@@H]4[C@@]5(C)CC[C@H](O)C(C)(C)[C@@H]5CC[C@]43C)[C@@H]2C1`, the pEC50 is 5.48.
The same measure, in the same setting: in the case of `COc1cc(/C=C/C(C)=O)ccc1OC(=O)[C@@]1(C)CC[C@]2(C)CC[C@]3(C)C(=CC(=O)[C@@H]4[C@@]5(C)CC[C@H](O)C(C)(C)[C@@H]5CC[C@]43C)[C@@H]2C1` it was 5.85; in that of `COc1ccc(/C=C/C(=O)c2ccccc2)c(OC(=O)[C@@]2(C)CC[C@]3(C)CC[C@]4(C)C(=CC(=O)[C@@H]5[C@@]6(C)CC[C@H](O)C(C)(C)[C@@H]6CC[C@]54C)[C@@H]3C2)c1`, less than 4.85.
